Here are results for five compounds from ChEMBL document CHEMBL4052819 (2017).

The subject of one assay is Pseudomonas aeruginosa. The assay can be described thus: Antibacterial activity against Pseudomonas aeruginosa ATCC 27853 after 18 to 20 hrs by broth microdilution method. The assay is classed as functional. A digest of the protocol:
(§1)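 Broth microdilution in tryptic soy broth: 2-fold dilutions mixed 1:1 with ~1.5 × 10^5 CFU/mL inoculum, final 0.5–32 μg/mL; 37 °C, 18–20 h. MIC taken as lowest concentration giving no visible growth. At least three independent experiments, one replicate each.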

For assay [1], the system named is Acinetobacter baumannii. The assay can be described thus: Antibacterial activity against Acinetobacter baumannii ATCC 19606 after 18 to 20 hrs by broth microdilution method. The assay is classed as functional. The settings on record: ATCC 19606 = CIP 70.34 = JCM 6841.
Assay [2] has as its system Staphylococcus aureus. The assay is described as follows: Antibacterial activity against methicillin-resistant Staphylococcus aureus ATCC 43300 after 18 to 20 hrs by broth microdilution method. The assay is classed as functional. A digest of the protocol: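 Broth microdilution in tryptic soy broth: 2-fold dilutions mixed 1:1 with ~1.5 × 10^5 CFU/mL bacterial suspension in TSB, final 0.5–32 μg/mL, 37 °C for 18–20 h. MIC = lowest concentration with no visible growth. At least three independent experiments, one replicate each.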

The test system of assay [3] is Klebsiella pneumoniae. The assay is described as follows: Potentiation of rifampicin-mediated antibacterial activity against Klebsiella pneumoniae ATCC 13883 assessed as rifampicin MIC at 2 ug/ml by checkerboard method (reference value: 16 ug/ml). The assay is classed as functional.
Assay [4] has as its system Staphylococcus aureus. The assay is described as follows: Antibacterial activity against Staphylococcus aureus ATCC 29213 after 18 to 20 hrs by broth microdilution method. Format: functional. Put shortly:
as §1

Assay [5] relates to Acinetobacter baumannii. The assay can be described thus: Potentiation of rifampicin-mediated antibacterial activity against Acinetobacter baumannii ATCC 19606 assessed as rifampicin MIC at 2 ug/ml by checkerboard method (reference value: 16 ug/ml). The assay is classed as functional. Conditions: ATCC 19606 = CIP 70.34 = JCM 6841.
The next assay relates to Enterococcus faecium. The assay is described as follows: Antibacterial activity against Enterococcus faecium ATCC 19434 after 18 to 20 hrs by broth microdilution method. The assay is classed as functional. A digest of the protocol: as §1
Assay [6] has as its system Klebsiella pneumoniae. The assay can be described thus: Antibacterial activity against Klebsiella pneumoniae ATCC 13883 after 18 to 20 hrs by broth microdilution method. Format: functional.
Assay [7] concerns Acinetobacter baumannii. The assay can be described thus: Potentiation of rifampicin-mediated antibacterial activity against Acinetobacter baumannii ATCC 19606 assessed as decrease in rifampicin MIC at 4 ug/ml by checkerboard method relative to control. The assay is classed as functional, ATCC 19606 = CIP 70.34 = JCM 6841.
For assay [8], the system named is Klebsiella pneumoniae. The assay is described as follows: Potentiation of rifampicin-mediated antibacterial activity against Klebsiella pneumoniae ATCC 13883 assessed as decrease in rifampicin MIC at 2 ug/ml by checkerboard method relative to control. The assay is classed as functional.
The next assay deals with Escherichia coli. The assay can be described thus: Antibacterial activity against Escherichia coli ATCC 25922 after 18 to 20 hrs by broth microdilution method. The assay is classed as functional. A digest of the protocol: as §1

Structures are written as SMILES. Converted amounts (≈) assume the structure as drawn. Non-standard residues stand in square brackets, D forms with d. Residues, ends and D or L forms follow the SMILES beside them. *: point of attachment. Decanoyl = CCCCCCCCCC(=O)*; Heptanoyl = CCCCCCC(=O)*; Dab = NCC[C@H](N)C(=O)O; Cbz = O=C(OCc1ccccc1)*; Bz = O=C(c1ccccc1)* Bounds are passed on as bounds.

With `CCCCCCCCCC(=O)N[C@@H](CCN)C(=O)N[C@H](C(=O)N[C@H](C(=O)N[C@H](CC(C)C)C(=O)N[C@@H](CC(C)C)C(=O)N[C@@H](CCN)C(=O)N[C@@H](C(=O)N[C@@H](CC(C)C)C(=O)N[C@@H](CO)C(N)=O)C(C)C)[C@@H](C)O)[C@@H](C)CC` (Decanoyl-[Dab]IT[dL]L[Dab][dV]LS-NH2), the MIC is over 32 µg/mL in the assay on Pseudomonas aeruginosa; over 32 µg/mL against Acinetobacter baumannii [1]; over 32 µg/mL in the assay on Staphylococcus aureus [2]; over 0.125 µg/mL in the assay on Klebsiella pneumoniae [3]; over 32 µg/mL in the assay on Staphylococcus aureus [4]; over 0.125 µg/mL in the assay on Acinetobacter baumannii [5]. In addition, the values for the minimal inhibitory concentration (MIC) against Enterococcus faecium, with Klebsiella pneumoniae [6] and against Escherichia coli were at least 32 µg/mL, over 32 µg/mL and over 32 µg/mL, respectively. Further, the “fold change (FC)” value is under 128 with Acinetobacter baumannii [7] and under 8 in the assay on Klebsiella pneumoniae [8].

Consider `CCCCCCC(=O)N[C@@H](CCN)C(=O)N[C@H](C(=O)N[C@@H](CCN)C(=O)N[C@H](Cc1ccccc1)C(=O)N[C@@H](CC(C)C)C(=O)N[C@@H](CCN)C(=O)N[C@@H](C(=O)N[C@@H](CC(C)C)C(=O)N[C@@H](CO)C(N)=O)C(C)C)C(C)C` (Heptanoyl-[Dab]V[Dab][dF]L[Dab][dV]LS-NH2), for which the MIC in the assay on Pseudomonas aeruginosa was 16 µg/mL (≈ 14.7 µM); in the assay on Acinetobacter baumannii [1] it was over 32 µg/mL; against Staphylococcus aureus [2], over 32 µg/mL; with Klebsiella pneumoniae [3], 0.0156 µg/mL; with Staphylococcus aureus [4], over 32 µg/mL; with Acinetobacter baumannii [5], 0.125 µg/mL. For the same compound, the MIC in the assay with Enterococcus faecium was over 32 µg/mL; in the assay on Klebsiella pneumoniae [6], over 32 µg/mL; in the assay on Escherichia coli it was 16 µg/mL (≈ 14.7 µM). In addition, the “fold change (FC)” value in the assay with Acinetobacter baumannii [7] is 256 - 512; with Klebsiella pneumoniae [8], 4096.

As for `CC[C@H](C)[C@H](NC(=O)[C@H](CCN)NC(=O)c1ccccc1)C(=O)N[C@@H](CCN)C(=O)N[C@H](Cc1ccccc1)C(=O)N[C@@H](CC(C)C)C(=O)N[C@@H](CCN)C(=O)N[C@@H](C(=O)N[C@@H](CC(C)C)C(=O)N[C@@H](CO)C(N)=O)C(C)C` (Bz-[Dab]I[Dab][dF]L[Dab][dV]LS-NH2), the MIC is 8 to 32 µg/mL (≈ 7.31 to 29.2 µM) against Pseudomonas aeruginosa; over 32 µg/mL in the assay with Acinetobacter baumannii [1]; over 32 µg/mL in the assay on Staphylococcus aureus [2]; 0.0078 µg/mL with Klebsiella pneumoniae [3]; over 32 µg/mL in the assay on Staphylococcus aureus [4]; 0.0312 µg/mL in the assay on Acinetobacter baumannii [5]. Moreover, the MIC was over 32 µg/mL in the assay with Enterococcus faecium, over 32 µg/mL in the assay on Klebsiella pneumoniae [6] and 16 to 32 µg/mL (≈ 14.6 to 29.2 µM) against Escherichia coli. Also, the “fold change (FC)” value with Acinetobacter baumannii [7] is on record as 2048 - 4096; in the assay with Klebsiella pneumoniae [8] it was 4096 - 8192.

`CCCCCCC(=O)N[C@@H](CCN)C(=O)N[C@@H](Cc1ccccc1)C(=O)N[C@@H](CCN)C(=O)N[C@H](Cc1ccccc1)C(=O)N[C@@H](CC(C)C)C(=O)N[C@@H](CCN)C(=O)N[C@@H](C(=O)N[C@@H](CC(C)C)C(=O)N[C@@H](CO)C(N)=O)C(C)C` (Heptanoyl-[Dab]F[Dab][dF]L[Dab][dV]LS-NH2): the MIC with Pseudomonas aeruginosa was 2 to 4 µg/mL (≈ 1.76 to 3.52 µM); against Acinetobacter baumannii [1], 32 µg/mL (≈ 28.2 µM); in the assay on Staphylococcus aureus [2], 32 µg/mL (≈ 28.2 µM); against Staphylococcus aureus [4], at least 32 µg/mL; in the assay with Enterococcus faecium, over 32 µg/mL; against Klebsiella pneumoniae [6], 8 µg/mL (≈ 7.04 µM). Besides, the MIC in the assay on Escherichia coli was in the range of 1 to 4 µg/mL (≈ 0.88 to 3.52 µM).

On to `CC[C@H](C)[C@H](NC(=O)[C@H](CCN)NC(=O)OCc1ccccc1)C(=O)N[C@@H](CCN)C(=O)N[C@H](Cc1ccccc1)C(=O)N[C@@H](CC(C)C)C(=O)N[C@@H](CCN)C(=O)N[C@@H](C(=O)N[C@@H](CC(C)C)C(=O)N[C@@H](CO)C(N)=O)C(C)C` (Cbz-[Dab]I[Dab][dF]L[Dab][dV]LS-NH2), for which the MIC was 16 µg/mL (≈ 14.2 µM) with Pseudomonas aeruginosa; 16 µg/mL (≈ 14.2 µM) against Acinetobacter baumannii [1]; over 32 µg/mL against Staphylococcus aureus [2]; 0.0039 µg/mL in the assay on Klebsiella pneumoniae [3]; over 32 µg/mL in the assay on Staphylococcus aureus [4]; 0.0019 to 0.0039 µg/mL in the assay with Acinetobacter baumannii [5]. Also, the MIC is over 32 µg/mL in the assay on Enterococcus faecium, over 32 µg/mL in the assay on Klebsiella pneumoniae [6] and 8 to 16 µg/mL (≈ 7.11 to 14.2 µM) in the assay with Escherichia coli. The results for the “fold change (FC)” value with Acinetobacter baumannii [7] and with Klebsiella pneumoniae [8] were “>=8192” and 4096 - 8192, respectively.
